Compound activity (PubChem)
This is a sample that favours compounds with a hit; in the whole collection about 2.2% have one here.
FLuc inh counter: counter-screen for luciferase assay inhibitors: firefly luciferase inhibition | ATPLite firefly luciferase biochemical luminescence, 10 min | P08659 | hit rate 1.5% among 200,000 | inhibition, % at 10 µM;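 active = inhibition above about 50% when tested at 10 µM, limit read from the data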
Target sequence (P08659 whole entry, looked up): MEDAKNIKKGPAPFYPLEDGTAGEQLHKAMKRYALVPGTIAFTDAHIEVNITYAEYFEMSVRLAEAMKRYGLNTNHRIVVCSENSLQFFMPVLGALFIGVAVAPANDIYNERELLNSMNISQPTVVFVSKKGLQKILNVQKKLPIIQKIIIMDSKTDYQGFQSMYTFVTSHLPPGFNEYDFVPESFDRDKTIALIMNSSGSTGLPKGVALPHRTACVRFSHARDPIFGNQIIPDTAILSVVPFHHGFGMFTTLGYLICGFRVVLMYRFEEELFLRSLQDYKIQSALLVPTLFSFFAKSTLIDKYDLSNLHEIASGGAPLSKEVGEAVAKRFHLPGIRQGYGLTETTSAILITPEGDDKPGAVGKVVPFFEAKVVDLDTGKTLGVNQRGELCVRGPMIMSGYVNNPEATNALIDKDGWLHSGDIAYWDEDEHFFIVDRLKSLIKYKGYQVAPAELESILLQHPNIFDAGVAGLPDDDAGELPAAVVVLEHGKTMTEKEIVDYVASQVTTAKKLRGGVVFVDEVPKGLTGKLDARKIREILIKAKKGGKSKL
FLuc stim CS: affects firefly luciferase, flagging false hits in luciferase stimulation screens. P08659. ATPlite luciferase biochemical, luminescence, 10 min; 0 = ATP-free wells, 1 = DMSO control. activation factor at 10 µM. 200,000 tested, under 10 active. AID 1027;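 active = luciferase activation factor, scaled between plate controls, of at least 2 with compound at 10 µM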
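Assay system: Luciferase/luciferin reagent mix; Medium: PBS as buffer for the ATP substrate; Dosing: test compounds dosed from 2 mM stocks in 100% DMSO; Times: 10 min, room temperature; Signal: luminescence from luciferase reaction; Read-out: luciferase activation; Controls: No-ATP low control, compound-free enzyme-plus-ATP high control.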
PPC-1+TRAIL kill: kills PPC-1 cancer cells in the presence of TRAIL; PPC-1 cells + TRAIL, ATPLite viability luminescence; hit rate 0.41% among 220,000; AID 1443; cell killing (% activity), % at 4 µM or 5 µM;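 active = cell killing above 50% in the first pass at 4 µM, then a duplicate retest at 5 µM averaging 50% or more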;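 note: plate controls were cells with TRAIL plus DMSO for no effect and medium-only wells lacking cells for full effect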
HSP90 inh: blocks HSP90-mediated luciferase refolding in reticulocyte lysate | Rabbit reticulocyte lysate, luciferase refolding luminescence, 3 h | inhibition, % at 5.6 µM | hit rate 0.91% among 290,000 | AID 1789;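 active = inhibition above the screen-wide mean plus 3 SD, computed separately per campaign, cut at about 16% in these data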;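 note: 0% = DMSO wells and 100% = 60 µM geldanamycin wells; inhibitors lower the luminescence because luciferase stays unfolded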
C8 TRAIL sens: sensitizes caspase-8 expressing cells to TRAIL | NB7+C8 cells + TRAIL, ATPlite viability luminescence | inhibition (viability loss, TRAIL sensitization), % at 10 µM | hit rate 1% among 360,000 | AID 624354;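 active = compounds causing at least 50% loss of cell viability in the single-dose screen, relative to plate controls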
STAT3 inh: STAT3 signaling inhibition. U3A cells, IL-6 STAT3-luciferase reporter, luminescence; host cell line lacks STAT1. inhibition, % at 5.5 µM. hit rate 0.89% among 190,000. AID 862;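 active = inhibition above the mean inhibition across all screened compounds plus 3 SD, cut at about 44% in these data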;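 note: 0% = DMSO only wells and 100% = 100 µM nifuroxazide control wells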
The depositor's hits bear a star; . = no result shown.

SMILES	FLuc inh counter	FLuc stim CS	PPC-1+TRAIL kill	HSP90 inh	C8 TRAIL sens	STAT3 inh
Cc1ccc(S(=O)(=O)N2CC(O)CC2C(=O)OCC(=O)c2ccccc2Cl)cc1C (configuration not stated)	-4	1	33	1	9	7
O=C1CCC2(CCCCC2)N1	.	.	.	.	6	.
COc1ccc(C(=O)O/N=C(\C)c2nccs2)cc1	92*	0.1	12	0	-2	7
COc1cc2c3nnc(-c4ccc(F)cc4)c-3cn(Cc3cccc(C)c3)c2cc1OC	-5	1.1	16	1	59*	4
Cc1cc(=O)[nH]c2nnc(-c3ccc(Cl)cc3)n12	.	.	.	-1	68*	.
CN(N=Cc1ccc([N+](=O)[O-])cc1)c1ccccn1	.	.	.	.	-7	.
OC(COCC1COc2ccccc2O1)CN1CCN(c2ccccn2)CC1 (configuration not stated)	-6	1.1	5	19*	-4	18
COc1ccc(OC)c(Nc2nc(N)nc(CCl)n2)c1	.	.	4	2	92*	.
N#Cc1c(Cl)nsc1NC(=O)c1ccccc1	2	1	17	5	44	56*
Cc1ccc(C(=O)N/N=C\c2ccc[nH]2)cc1[N+](=O)[O-]	1	1	24	1	86*	22
COc1cc(OC)cc(C(=O)NC(C(=O)Nc2ccc3c(c2)OCCO3)C(C)C)c1 (configuration not stated)	.	.	.	.	-14	.
Cc1cc(Cl)ccc1NC(=O)CN1C(=O)C(=O)N(C2CCCC2)C1=O	.	.	.	.	-8	.
C(=N\Nc1ccccn1)/c1ccc2c(c1)OCCO2	78*	0.2	28	4	46	31
NC(=S)N/N=C/c1ccccc1	-2	1	-5	5	-4	7
CC(C)(Oc1ccc(Cl)cc1)C(=O)OCC(=O)NCCc1ccccc1	.	.	.	0	-9	.
Cc1ccc(N(NC(=O)C(O)(c2ccccc2)c2ccccc2)C(=O)CCl)cc1	5	0.9	30	-1	54*	2
COc1ccccc1NC(=O)C1=C(C)NC2=C(C(=O)CC(c3ccc(OC)c(OC)c3)C2)C1c1coc2ccccc2c1=O (configuration not stated)	-5	1	10	16*	-3	18
O=c1nccc(N/N=C/c2ccccc2O)[nH]1	.	.	.	16*	64*	.
CCCCNC1=CC(=O)C(NCCCC)=CC1=O	.	.	.	.	-8	.
Cc1nnc(NC(=O)c2ccc3c(c2)OCO3)s1	36	0.6	29	0	9	12
CC[C@H](C)C1OC(=O)[C@@H](C)[C@@H](CC)NC(=O)[C@H](C)N(C)C(=O)C(C)(C)C(=O)C(C)NC(=O)[C@H](Cc2ccc(OC)cc2)N(C)C(=O)[C@H](C(C)C)N(C)C(=O)CNC(=O)[C@H](CC(C)C)N(C)C(=O)CNC1=O (some centres not stated)	.	.	.	.	55*	.
CN(C)c1ccc(/C=N/N=C/c2ccccc2O)cc1	37	0.6	16	-6	23	25
CC(C)(C)c1ccc(-c2nnc(SCCN3C(=O)c4ccccc4C3=O)o2)cc1	14	0.9	23	-4	8	-6
Cc1cccc(N=C2NC(=O)C(CO)(CO)S2)c1	.	.	.	-3	-9	.
c1ccc(-c2cn3nc(-c4ccccc4)sc3n2)cc1	.	.	.	.	85*	.
SMILES	FLuc inh counter	FLuc stim CS	PPC-1+TRAIL kill	HSP90 inh	C8 TRAIL sens	STAT3 inh
COc1ccccc1NS(=O)(=O)c1ccc2c(c1)CCN2C(=O)CCC(=O)O	.	.	.	1	-15	.
O=C(c1ccc(Br)o1)N1CCc2ccccc21	54*	0.5	30	-2	.	8
COC(=O)Cc1[nH]n(-c2nc3ccccc3s2)c(=O)c1C(C)=O	33	0.7	37	6	10	0
Nc1c(Cl)ncnc1N/N=C/c1ccnc2ccccc12	53*	0.5	40	4	10	26
CCCCN1C(=O)C(CC(=O)NCc2ccco2)CC(C(=O)N2CCOCC2)=C1C (configuration not stated)	.	.	.	.	5	.
O=C(C=Cc1ccc2c(c1)OCO2)C=Cc1ccc2c(c1)OCO2	.	.	.	.	12	.
COc1cccc(Cn2c(NCc3cccnc3)nc3c2c(=O)n(C)c(=O)n3C)c1	4	1	39	-1	82*	24
COc1ccc(N2C(N)=NC(N)=NC2(C)C)cc1	-1	1	9	1	82*	3
CN1C(=CC=C2C=C(I)C(=O)C(I)=C2)C(C)(C)c2ccccc21	.	.	50*	3	24	.
O=C(Nc1ccc(OCC(F)(F)C(F)F)c(C(F)(F)F)c1)c1ccccc1O	3	1	1	-4	58*	-16
Cc1ccnc(NC(=O)c2oc3ccccc3c2C)c1	.	.	.	.	66*	.
O=[N+]([O-])c1ccccc1C=NNC(=S)NN=Cc1ccccc1[N+](=O)[O-]	.	.	.	.	6	.
Cc1cc(N2CCC(C)CC2)nc(-c2ccccc2O)n1	.	.	-3	-1	5	.
O=C(Nc1ccc(OCC(=O)N2CCOCC2)cc1)c1ccccc1Cl	.	.	.	13	83*	.
CCOc1cc(/C=C\[N+](=O)[O-])ccc1OCC(=O)Nc1ccccc1C	-4	1	2	0	64*	-4
O=C1c2cccc3c([N+](=O)[O-])ccc(c23)C(=O)N1c1ccccn1	3	1	4	0	51*	4
COc1cccc(/C=N/Nc2ccc([N+](=O)[O-])cn2)c1O	.	.	.	11	60*	.
Cc1c(C)c2cc(Cl)c(OCC(=O)Nc3ccccn3)cc2oc1=O	.	.	.	.	-7	.
O=c1c2ccccc2nc2ccc(NCc3cccs3)nn12	59*	0.4	.	0	13	13
O=C1C(Cl)=C(NCCCN2CCOCC2)C(=O)c2ccccc21	.	.	.	.	83*	.
Cc1ccc(SCc2nc3ccccc3[nH]2)cc1	54*	0.5	41	-3	32	3
COc1ccc(C(=O)Cc2ccccc2C(=O)O)cc1	.	.	.	.	8	.
CC1(C)CC(=O)C2=C(C1)N(c1ccc(Cl)cc1)C(=O)C2(O)C(F)(F)F (configuration not stated)	-6	1.1	16	9	1	-5
